Measured values from ChEMBL document CHEMBL3046507, “Synthesis and herbicidal activities of novel 3-N-substituted amino-6-methyl-4-(3-trifluoromethylphenyl)pyridazine derivatives” (2008).

Key:
[1] = tested on: Brassica rapa subsp. oleifera; assay: Herbicidal activity against Brassica rapa subsp. oleifera assessed as inhibition of fresh plant weight at 150 g/ha using postemergence protocol measured after 24 days under green house conditions; settings: post-emergence
Amaranthus retroflexus [2] = assay: Herbicidal activity against Amaranthus retroflexus assessed as inhibition of fresh plant weight at 300 g/ha using postemergence protocol measured after 24 days under green house conditions; settings: post-emergence
[3] = tested on: Brassica rapa subsp. oleifera; assay: Herbicidal activity against Brassica rapa subsp. oleifera assessed as inhibition of fresh plant weight at 750 g/ha using preemergence protocol measured after 24 days under green house conditions; settings: pre-emergence
Spirodela polyrhiza [4] = assay: Inhibition of chlorophyll in Spirodela polyrhiza fronds at 1 ug/mL using light intensity of 45 uE/m2/s measured after 7 days; assay type: functional; settings: 168 h
Procedure, shortened: (§1)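 Giant duckweed assay. Compound in DMF dropped onto filter paper, solvent evaporated 15 min, paper placed in flask with 15 mL fresh medium and shaken >10 min. 10 fronds inoculated per flask and grown 7 days at 23-26 °C, 16 h light/8 h dark, ca. 45 µE m^-2 s^-1. DMF plus medium served as control. Chl extracted in 96% ethanol overnight at 4 °C; OD read at 665 and 649 nm; content expressed as percent of control.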

Digitaria [5] = assay: Herbicidal activity against Digitaria adscendens assessed as inhibition of fresh plant weight at 750 g/ha using preemergence protocol measured after 24 days under green house conditions; settings: in Digitaria adscendens, pre-emergence
[6] = tested on: Brassica rapa subsp. oleifera; assay: Herbicidal activity against Brassica rapa subsp. oleifera assessed as inhibition of fresh plant weight at 750 g/ha using postemergence protocol measured after 24 days under green house conditions; settings: post-emergence
[7] = tested on: Brassica rapa subsp. oleifera; assay: Herbicidal activity against Brassica rapa subsp. oleifera assessed as inhibition of fresh plant weight at 75 g/ha using postemergence protocol measured after 24 days under green house conditions; settings: post-emergence
Spirodela polyrhiza [8] = assay: Inhibition of chlorophyll in Spirodela polyrhiza fronds at 10 ug/mL using light intensity of 45 uE/m2/s measured after 7 days; assay type: functional; settings: 168 h
Procedure, shortened: as §1

Amaranthus retroflexus [9] = assay: Herbicidal activity against Amaranthus retroflexus assessed as inhibition of fresh plant weight at 75 g/ha using postemergence protocol measured after 24 days under green house conditions; settings: post-emergence
Amaranthus retroflexus [10] = assay: Herbicidal activity against Amaranthus retroflexus assessed as inhibition of fresh plant weight at 150 g/ha using postemergence protocol measured after 24 days under green house conditions; settings: post-emergence
Amaranthus retroflexus [11] = assay: Herbicidal activity against Amaranthus retroflexus assessed as inhibition of fresh plant weight at 600 g/ha using postemergence protocol measured after 24 days under green house conditions; settings: post-emergence
Echinochloa crus-galli [12] = assay: Herbicidal activity against Echinochloa crus-galli (barnyard grass) assessed as inhibition of fresh plant weight at 750 g/ha using preemergence protocol measured after 24 days under green house conditions; settings: pre-emergence
[13] = tested on: Brassica rapa subsp. oleifera; assay: Herbicidal activity against Brassica rapa subsp. oleifera assessed as inhibition of fresh plant weight at 600 g/ha using postemergence protocol measured after 24 days under green house conditions; settings: post-emergence
Amaranthus retroflexus [14] = assay: Herbicidal activity against Amaranthus retroflexus assessed as inhibition of fresh plant weight at 750 g/ha using postemergence protocol measured after 24 days under green house conditions; settings: post-emergence
Amaranthus retroflexus [15] = assay: Herbicidal activity against Amaranthus retroflexus assessed as inhibition of fresh plant weight at 750 g/ha using preemergence protocol measured after 24 days under green house conditions; settings: pre-emergence
Digitaria [16] = assay: Herbicidal activity against Digitaria adscendens assessed as inhibition of fresh plant weight at 750 g/ha using postemergence protocol measured after 24 days under green house conditions; settings: in Digitaria adscendens, post-emergence
[17] = tested on: Brassica rapa subsp. oleifera; assay: Herbicidal activity against Brassica rapa subsp. oleifera assessed as inhibition of fresh plant weight at 300 g/ha using postemergence protocol measured after 24 days under green house conditions; settings: post-emergence
Echinochloa crus-galli [18] = assay: Herbicidal activity against Echinochloa crus-galli (barnyard grass) assessed as inhibition of fresh plant weight at 750 g/ha using postemergence protocol measured after 24 days under green house conditions; settings: post-emergence
[19] = tested on: Brassica rapa subsp. oleifera; assay: Herbicidal activity against Brassica rapa subsp. oleifera assessed as inhibition of fresh plant weight at 600 g/ha using preemergence protocol measured […] under green house conditions; assay type: functional; settings: pre-emergence
Procedure, shortened: (§2)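 Pre-emergence treatment. Aboveground fresh weight measured 24 days later; percent inhibition calculated against controls. Two replicates per treatment.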

Echinochloa crus-galli [20] = assay: Herbicidal activity against Echinochloa crus-galli (barnyard grass) assessed as inhibition of fresh plant weight at 600 g/ha using preemergence protocol […] under green house conditions; assay type: functional; settings: pre-emergence
Procedure, shortened: as §2

Echinochloa crus-galli [21] = assay: Herbicidal activity against Echinochloa crus-galli (barnyard grass) assessed as inhibition of fresh plant weight at 600 g/ha using postemergence protocol measured […] under green house conditions; assay type: functional; settings: post-emergence
Procedure, shortened: (§3)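 Weed seedlings at one-leaf-and-one-stem stage sprayed post-emergence with test solution at 750, 600, 300, 150 or 75 g/ha. Aboveground fresh weight determined 24 days after treatment; percent inhibition calculated relative to controls. Two replicates per treatment.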

Digitaria [22] = assay: Herbicidal activity against Digitaria adscendens assessed as inhibition of fresh plant weight at 600 g/ha using postemergence protocol […] under green house conditions; assay type: functional; settings: in Digitaria adscendens, post-emergence
Procedure, shortened: as §3

Digitaria [23] = assay: Herbicidal activity against Digitaria adscendens assessed as inhibition of fresh plant weight at 600 g/ha using preemergence protocol […] under green house conditions; assay type: functional; settings: in Digitaria adscendens, pre-emergence
Procedure, shortened: as §2

Amaranthus retroflexus [24] = assay: Herbicidal activity against Amaranthus retroflexus assessed as inhibition of fresh plant weight at 600 g/ha using preemergence protocol measured […] under green house conditions; assay type: functional; settings: pre-emergence
Procedure, shortened: as §2

O=C(Nc1ccc(F)cc1F)c1cccnc1Oc1cccc(C(F)(F)F)c1 [DIFLUFENICAN] was tested, and the inhibition at 150 g/ha [1] was 88%, the inhibition at 300 g/ha (Amaranthus retroflexus [2]) was 74% and the inhibition at 750 g/ha [3] was 71%. The inhibition at 1 µg/mL (Spirodela polyrhiza [4]) was 90%, the inhibition at 750 g/ha (Digitaria [5]) was 100% and the inhibition at 750 g/ha [6] was 98%. The inhibition at 75 g/ha [7] was 44%, the inhibition at 10 µg/mL (Spirodela polyrhiza [8]) was 94% and the inhibition at 75 g/ha (Amaranthus retroflexus [9]) was 41%. The inhibition at 150 g/ha (Amaranthus retroflexus [10]) was 70%, the inhibition at 600 g/ha (Amaranthus retroflexus [11]) was 100% and the inhibition at 750 g/ha (Echinochloa crus-galli [12]) was 94%. The inhibition at 600 g/ha [13] was 98%, the inhibition at 750 g/ha (Amaranthus retroflexus [14]) was 100% and the inhibition at 750 g/ha (Amaranthus retroflexus [15]) was 90%. For the same molecule, the inhibition at 750 g/ha (Digitaria [16]) was 83%, the inhibition at 300 g/ha [17] was 94% and the inhibition at 750 g/ha (Echinochloa crus-galli [18]) was 67%.

With Cc1cc(-c2cccc(C(F)(F)F)c2)c(Nc2ccc(Cl)cc2)nn1 the inhibition at 150 g/ha [1] was 87%, the inhibition at 300 g/ha (Amaranthus retroflexus [2]) was 60% and the inhibition at 750 g/ha [3] was 18%. For the same molecule, the inhibition at 1 µg/mL (Spirodela polyrhiza [4]) was 87%, the inhibition at 750 g/ha (Digitaria [5]) was 0% and the inhibition at 750 g/ha [6] was 100%. It also gave an inhibition at 75 g/ha [7] of 52%, an inhibition at 10 µg/mL (Spirodela polyrhiza [8]) of 100% and an inhibition at 75 g/ha (Amaranthus retroflexus [9]) of 42%. For the same molecule, the inhibition at 150 g/ha (Amaranthus retroflexus [10]) was 45%, the inhibition at 600 g/ha (Amaranthus retroflexus [11]) was 66% and the inhibition at 750 g/ha (Echinochloa crus-galli [12]) was 0%. The inhibition at 600 g/ha [13] was 90%, the inhibition at 750 g/ha (Amaranthus retroflexus [14]) was 100% and the inhibition at 750 g/ha (Amaranthus retroflexus [15]) was 0%. It also gave an inhibition at 750 g/ha (Digitaria [16]) of 0%, an inhibition at 300 g/ha [17] of 89% and an inhibition at 750 g/ha (Echinochloa crus-galli [18]) of 0%.

Cc1cccc(Nc2nnc(C)cc2-c2cccc(C(F)(F)F)c2)c1 gave an inhibition at 150 g/ha [1] of 0%, an inhibition at 300 g/ha (Amaranthus retroflexus [2]) of 25% and an inhibition at 750 g/ha [3] of 18%. The inhibition at 1 µg/mL (Spirodela polyrhiza [4]) was 100%, the inhibition at 750 g/ha (Digitaria [5]) was 7% and the inhibition at 750 g/ha [6] was 79%. It also gave an inhibition at 10 µg/mL (Spirodela polyrhiza [8]) of 100%, an inhibition at 150 g/ha (Amaranthus retroflexus [10]) of 23% and an inhibition at 600 g/ha (Amaranthus retroflexus [11]) of 52%. It also gave an inhibition at 750 g/ha (Echinochloa crus-galli [12]) of 8%, an inhibition at 600 g/ha [13] of 42% and an inhibition at 750 g/ha (Amaranthus retroflexus [14]) of 64%. For the same molecule, the inhibition at 750 g/ha (Amaranthus retroflexus [15]) was 81%, the inhibition at 750 g/ha (Digitaria [16]) was 6% and the inhibition at 300 g/ha [17] was 30%. For the same molecule, the inhibition at 750 g/ha (Echinochloa crus-galli [18]) was 29%.

CCCn1nc(C)cc(-c2cccc(C(F)(F)F)c2)c1=O was tested, and the inhibition at 600 g/ha [19] was 61%, the inhibition at 600 g/ha (Echinochloa crus-galli [20]) was 82% and the inhibition at 600 g/ha (Echinochloa crus-galli [21]) was 5%. It also gave an inhibition at 10 µg/mL (Spirodela polyrhiza [8]) of 90%, an inhibition at 600 g/ha (Amaranthus retroflexus [11]) of 28% and an inhibition at 600 g/ha [13] of 6%. The inhibition at 600 g/ha (Digitaria [22]) was 19%, the inhibition at 600 g/ha (Digitaria [23]) was 100% and the inhibition at 600 g/ha (Amaranthus retroflexus [24]) was 51%.

Molecule Cc1cc(-c2cccc(C(F)(F)F)c2)c(Nc2ccc(F)cc2)nn1 has an inhibition at 150 g/ha [1] of 58%, an inhibition at 300 g/ha (Amaranthus retroflexus [2]) of 55% and an inhibition at 750 g/ha [3] of 8%. The inhibition at 1 µg/mL (Spirodela polyrhiza [4]) was 100%, the inhibition at 750 g/ha (Digitaria [5]) was 0% and the inhibition at 750 g/ha [6] was 88%. The inhibition at 75 g/ha [7] was 55%, the inhibition at 10 µg/mL (Spirodela polyrhiza [8]) was 100% and the inhibition at 75 g/ha (Amaranthus retroflexus [9]) was 32%. For the same molecule, the inhibition at 150 g/ha (Amaranthus retroflexus [10]) was 43%, the inhibition at 600 g/ha (Amaranthus retroflexus [11]) was 64% and the inhibition at 750 g/ha (Echinochloa crus-galli [12]) was 2%. The inhibition at 600 g/ha [13] was 93%, the inhibition at 750 g/ha (Amaranthus retroflexus [14]) was 85% and the inhibition at 750 g/ha (Amaranthus retroflexus [15]) was 19%. The inhibition at 750 g/ha (Digitaria [16]) was 0%, the inhibition at 300 g/ha [17] was 83% and the inhibition at 750 g/ha (Echinochloa crus-galli [18]) was 23%.
